Experiments:
Format in all cases: functional, cell-based
[1] = system: A-375; test: Cytotoxicity against human A375 cells by MTT assay
Summary of the method: (§1)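 Cells grown in RPMI-1640 with 10% fetal calf serum plus penicillin and streptomycin, 37 °C, 5% CO₂. Compounds in DMSO, final ≤2% (v/v), tested in 96-well cultures with MTT staining. IC₅₀ = concentration cutting optical density 50% versus untreated cells; three replicate wells per point; mean of three independent determinations.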

[2] = system: 769-P; test: Cytotoxicity against human 769-P cells by MTT assay; summary of the method: as §1
[3] = system: A549; test: Cytotoxicity against human A549 cells by MTT assay; summary of the method: as §1
[4] = system: KB; test: Cytotoxicity against human KB cells by MTT assay; summary of the method: as §1
[5] = system: SCaBER; test: Cytotoxicity against human SCaBER cells by MTT assay; summary of the method: as §1
[6] = system: OS-RC-2; test: Cytotoxicity against human OS-RC2 cells by MTT assay; summary of the method: as §1
[7] = Cytotoxicity against human Blu-87 cells by MTT assay; summary of the method: as §1
[8] = system: U-251; test: Cytotoxicity against human U251 cells by MTT assay; summary of the method: as §1
[9] = system: 786-0; test: Cytotoxicity against human 786-0 cells by MTT assay; summary of the method: as §1
[10] = system: HT-29; test: Cytotoxicity against human HT-29 cells by MTT assay; summary of the method: as §1
[11] = system: BGC-823; test: Cytotoxicity against human BGC823 cells by MTT assay; summary of the method: as §1
[12] = system: HepG2; test: Cytotoxicity against human HepG2 cells by MTT assay; summary of the method: as §1
[13] = system: Bel-7402; test: Cytotoxicity against human Bel7402 cells by MTT assay; summary of the method: as §1
[14] = system: MCF7; test: Cytotoxicity against human MCF7 cells by MTT assay; summary of the method: as §1
[15] = system: HeLa; test: Cytotoxicity against human HeLa cells by MTT assay; summary of the method: as §1

CCOc1ccc2c3cc[n+](Cc4ccccc4)c(C)c3n(CC)c2c1
IC50 [1]: 6.8 µM | IC50 [2]: 6.4 µM | IC50 [3]: 11.2 µM | IC50 [4]: 4.6 µM | IC50 [5]: 19.8 µM | IC50 [6]: 7.8 µM | IC50 [7]: 23.4 µM | IC50 [8]: 15.2 µM | IC50 [9]: 9.6 µM | IC50 [10]: 10.2 µM

CCn1c2cc(OCc3ccccc3)ccc2c2ccnc(C)c21
IC50 [11]: 17.2 µM | IC50 [12]: 15.5 µM | IC50 [13]: > 100 µM | IC50 [14]: > 100 µM | IC50 [15]: > 100 µM

CCCCCCCCCCOc1ccc2c3ccnc(C)c3n(CCCC)c2c1
IC50 [12]: > 100 µM | IC50 [15]: > 100 µM

Cc1nccc2c3ccc(OCc4c(F)c(F)c(F)c(F)c4F)cc3n(CCCc3ccccc3)c12
IC50 [12]: > 100 µM

CCCCCCCCOc1ccc2c3ccnc(C)c3n(CCCc3ccccc3)c2c1
IC50 [12]: > 100 µM | IC50 [15]: > 100 µM

CCCCn1c2cc(OCC(O)C(F)(F)F)ccc2c2ccnc(C)c21 (stereo not drawn)
IC50 [11]: 96.4 µM | IC50 [12]: > 100 µM | IC50 [13]: 62 µM | IC50 [14]: 33.1 µM | IC50 [15]: > 100 µM

CCCCCCCCOc1ccc2c3ccnc(C)c3n(CCCC)c2c1
IC50 [11]: 15.4 µM | IC50 [12]: 13.6 µM | IC50 [13]: > 100 µM | IC50 [14]: 13.6 µM | IC50 [15]: > 100 µM

CCCCn1c2cc(OCc3ccccc3)ccc2c2ccnc(C)c21
IC50 [11]: 17.2 µM | IC50 [1]: 28.6 µM | IC50 [2]: 17.1 µM | IC50 [3]: 18.1 µM | IC50 [12]: 17.8 µM | IC50 [4]: 45 µM | IC50 [13]: > 100 µM | IC50 [5]: 39.7 µM | IC50 [7]: 32.7 µM | IC50 [14]: 16.9 µM | IC50 [9]: 10.1 µM | IC50 [10]: 26.8 µM | IC50 [15]: 47 µM

CCCCn1c2cc(OCc3c(F)c(F)c(F)c(F)c3F)ccc2c2ccnc(C)c21
IC50 [11]: 18.3 µM | IC50 [12]: 13.6 µM | IC50 [13]: > 100 µM | IC50 [14]: > 100 µM | IC50 [15]: > 100 µM

Cc1nccc2c3ccc(OCC(C)C)cc3n(CC(C)C)c12
IC50 [11]: 26.6 µM | IC50 [1]: 22.2 µM | IC50 [2]: 30.8 µM | IC50 [3]: 32.4 µM | IC50 [12]: 36.8 µM | IC50 [4]: 27.5 µM | IC50 [13]: 42.6 µM | IC50 [5]: 28.8 µM | IC50 [6]: 30.5 µM | IC50 [7]: 32.3 µM | IC50 [8]: 49.6 µM | IC50 [14]: 29.4 µM | IC50 [9]: 18.1 µM | IC50 [10]: 35.3 µM | IC50 [15]: 32.3 µM

CCCCCCCCCCOc1ccc2c3ccnc(C)c3n(CC(C)C)c2c1
IC50 [11]: 74.1 µM | IC50 [12]: > 100 µM | IC50 [13]: > 100 µM | IC50 [14]: > 100 µM | IC50 [15]: 2 µM

Cc1nccc2c3ccc(OCCCc4ccccc4)cc3n(CC(C)C)c12
IC50 [11]: 18.5 µM | IC50 [12]: 27.7 µM | IC50 [13]: > 100 µM | IC50 [14]: 19.5 µM | IC50 [15]: 27.6 µM

CCCCOc1ccc2c3ccnc(C)c3n(CCCc3ccccc3)c2c1
IC50 [11]: 14 µM | IC50 [12]: 12.4 µM | IC50 [13]: 34.8 µM | IC50 [14]: 68.9 µM | IC50 [15]: 88.7 µM

Cc1nccc2c3ccc(OCC(C)C)cc3n(CCCc3ccccc3)c12
IC50 [11]: 23 µM | IC50 [12]: 12.9 µM | IC50 [13]: 39.3 µM | IC50 [14]: > 100 µM | IC50 [15]: > 100 µM

CC(C)=CCOc1ccc2c3ccnc(C)c3n(CCCc3ccccc3)c2c1
IC50 [11]: 32.3 µM | IC50 [12]: 21.1 µM | IC50 [13]: 24.7 µM | IC50 [14]: > 100 µM | IC50 [15]: > 100 µM

Cc1nccc2c3ccc(OCCCc4ccccc4)cc3n(CCCc3ccccc3)c12
IC50 [11]: 19.8 µM | IC50 [12]: 16.7 µM | IC50 [13]: > 100 µM | IC50 [14]: > 100 µM | IC50 [15]: > 100 µM

CCn1c2cc(OC(C)C)ccc2c2ccnc(C)c21
IC50 [11]: 59.7 µM | IC50 [12]: 52.6 µM | IC50 [13]: 43.6 µM | IC50 [14]: > 100 µM | IC50 [15]: 27.6 µM

CCCCOc1ccc2c3ccnc(C)c3n(CC)c2c1
IC50 [11]: 15.6 µM | IC50 [12]: 16.3 µM | IC50 [13]: 52.9 µM | IC50 [14]: 18.5 µM | IC50 [15]: 29.2 µM

CCCCCCCCCCOc1ccc2c3ccnc(C)c3n(CC)c2c1
IC50 [11]: 15.2 µM | IC50 [12]: 14.1 µM | IC50 [13]: > 100 µM | IC50 [14]: 45.9 µM | IC50 [15]: > 100 µM

CCn1c2cc(OCc3c(F)c(F)c(F)c(F)c3F)ccc2c2ccnc(C)c21
IC50 [11]: > 100 µM | IC50 [12]: > 100 µM | IC50 [13]: > 100 µM | IC50 [14]: > 100 µM | IC50 [15]: > 100 µM

From ChEMBL document CHEMBL2311271 (Eur J Med Chem, 2013)
